ChEMBL document CHEMBL1287655, “Structure-activity relationship studies of acridones as potential antipsoriatic agents. 2. Synthesis and antiproliferative activity of 10-substituted hydroxy-10H-acridin-9-ones against human keratinocyte growth” (Eur J Med Chem, 2010)

Columns and labels:
HaCaT [1] = assay: Antiproliferative activity against human HaCaT cells assessed as dispersed cells after 48 hrs by phase-contrast microscopic analysis; assay type: functional, cell-based
Summary of the method: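 HaCaT keratinocytes (non-transformed human line) treated for 48 h, then dispersed cells counted by phase-contrast microscopy. Inhibition = (1 − test/control) × 100, from means of test (N = 3) versus control (N = 6–8). Significance by Student's t-test (P < 0.05). IC50 obtained by nonlinear regression.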

HaCaT [2] = assay: Cytotoxicity against human HaCaT cells assessed as LDH release at 2 uM after 4 hrs by UV method relative to control; assay type: functional
Summary of the method: (§1)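 HaCaT cells exposed to test compound for 4 h at 37 °C. Extracellular LDH activity measured by UV method with pyruvate and NADH and reported in mU/mL (N = 3, SD < 10%). Vehicle control was 0.2% DMSO in culture medium. Brij 35 with ultrasound served as positive control. Significance versus vehicle at P < 0.05.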

[3] = tested on: Radical scavenging activity; assay: Antioxidant activity assessed as DPPH free radical scavenging activity; assay type: functional
Summary of the method: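 Cell-free DPPH radical interaction: compound effect on DPPH absorbance read at 520 nm. Percent interaction = (1 − test absorbance/control absorbance) × 100, from mean of N = 3 versus control N = 8. EC50 is the concentration giving 50% decrease in DPPH absorbance. NDGA and α-tocopherol served as positive controls.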

HaCaT [4] = assay: Cytotoxicity against human HaCaT cells assessed as LDH release at 2 uM after 4 hrs by UV method; assay type: functional; summary of the method: as §1

Row | EC50 [3] | Structure (SMILES) | IC50 (HaCaT [1]) | Activity (HaCaT [2]) | Activity (HaCaT [4])
1 | > 500 µM | O=c1c2ccccc2n(Cc2ccc([N+](=O)[O-])cc2)c2cccc(O)c12 | 1.8 µM | 86.7 mU/ml | 
2 |  | COc1cc(O)c2c(=O)c3ccccc3n(C)c2c1 | > 50 µM |  | 
3 |  | COc1cc(CCn2c3ccccc3c(=O)c3c(O)cccc32)cc(OC)c1OC | 45.5 µM |  | 
4 |  | Cc1cccc2c1c(=O)c1c(O)cc(O)cc1n2C | > 50 µM |  | 
5 |  | O=c1c2ccccc2n(CCc2ccccc2)c2cccc(O)c12 | 41.5 µM |  | 
6 |  | CCn1c2ccccc2c(=O)c2c(O)cc(O)cc21 | > 50 µM |  | 
7 |  | O=c1c2ccccc2n(CCCc2ccccc2)c2cccc(O)c12 | > 50 µM |  | 
8 | > 500 µM | O=c1c2ccccc2[nH]c2cccc(O)c12 | > 50 µM |  | 
9 |  | O=c1c2ccccc2n(Cc2ccccc2)c2ccc(Cc3ccccc3)c(O)c12 | 13 µM |  | 
10 |  | O=c1c2ccccc2n(Cc2ccccc2)c2cc(OCc3ccccc3)cc(O)c12 | > 50 µM |  | 
11 | > 500 µM | COc1ccc(CCn2c3ccccc3c(=O)c3c(O)cccc32)cc1OC | 7 µM |  | 
12 | 16.7 µM | O=C1c2c(O)cccc2Cc2cccc(O)c21 [ANTHRALIN] |  | 122.8 mU/ml | 
13 |  | CCn1c2ccccc2c(=O)c2c(O)cccc21 | > 50 µM |  | 
14 |  | O=c1c2ccccc2n(Cc2ccccc2)c2ccccc12 | > 50 µM |  | 
15 | > 500 µM | CC(=O)CC(=O)n1c2ccccc2c(=O)c2c(O)cccc21 | 3.3 µM |  | 74 mU/ml
16 |  | O=c1c2ccccc2[nH]c2ccccc12 [ACRIDONE] | > 50 µM |  | 
17 | > 500 µM | O=c1c2ccccc2[nH]c2cc(O)cc(O)c12 |  |  | 

Row | EC50 [3] | Structure (SMILES) | IC50 (HaCaT [1]) | Activity (HaCaT [2]) | Activity (HaCaT [4])
18 | > 500 µM | O=c1c2ccccc2n(Cc2ccccc2)c2cccc(O)c12 | 2.5 µM |  | 74.9 mU/ml
19 |  | CCOc1cc(O)c2c(=O)c3ccccc3n(CC)c2c1 | > 50 µM |  | 
20 |  | CCCn1c2ccccc2c(=O)c2c(O)cc(O)cc21 | > 50 µM |  | 
21 |  | COc1cccc2c1c(=O)c1ccccc1n2C | > 50 µM |  | 
22 | > 500 µM | O=c1c2ccccc2n(Cc2ccccc2)c2cccc(OCc3ccccc3)c12 | 7.5 µM |  | 72.1 mU/ml
23 |  | CC(=O)CC(=O)n1c2ccccc2c(=O)c2ccccc21 | 27.8 µM |  | 
24 | > 500 µM | O=c1c2ccccc2n(CCc2ccc(O)cc2)c2cccc(O)c12 | 20.1 µM |  | 
25 | > 500 µM | Cn1c2ccccc2c(=O)c2c(O)cc(O)cc21 | 0.6 µM |  | 74.3 mU/ml
26 |  | O=c1c2ccccc2n(CCCc2ccccc2)c2cc(O)cc(O)c12 | 40.5 µM |  | 
27 |  | Cn1c2ccccc2c(=O)c2ccccc21 | 38.9 µM |  | 
28 |  | CCCn1c2ccccc2c(=O)c2c(O)cccc21 | > 50 µM |  | 
29 | > 500 µM | O=c1c2ccccc2n(Cc2ccccc2)c2cc(O)cc(O)c12 | 3.7 µM |  | 76.8 mU/ml
30 |  | O=c1c2ccccc2n(CCCCc2ccccc2)c2cccc(O)c12 | > 50 µM |  | 
31 | > 500 µM | COc1ccc(CCn2c3ccccc3c(=O)c3c(O)cccc32)cc1 | 6.3 µM |  | 74.6 mU/ml
32 |  | Cn1c2ccccc2c(=O)c2c(O)cccc21 | > 50 µM |  | 
33 | > 500 µM | COc1ccc(Cn2c3ccccc3c(=O)c3ccccc32)cc1OC | > 50 µM |  | 

Row | Structure (SMILES) | EC50 [3] | IC50 (HaCaT [1]) | Activity (HaCaT [2]) | Activity (HaCaT [4])
34 | COc1cc2c(c3c1c(=O)c1ccccc1n3C)C=CC(C)(C)O2 [ACRONINE] | > 500 µM | 3.2 µM |  | 70.4 mU/ml
